These results are taken from ChEMBL document CHEMBL3351727, “New praziquantel derivatives containing NO-donor furoxans and related furazans as active agents against Schistosoma mansoni” (Eur J Med Chem, 2014).

The source made the active and inactive calls. No cut-off for these calls is given here.

Data set [1] relates to Schistosoma mansoni. Put plainly: Antiparasitic activity against Schistosoma mansoni infected in female Swiss-Webster mouse assessed as worm killing at 50 uM after 144 hrs by stereomicroscopy.
Data set [2] has as its target T1, Thioredoxin glutathione reductase (Schistosoma mansoni, UniProt Q962Y6).
T1 sequence (Q962Y6 whole entry): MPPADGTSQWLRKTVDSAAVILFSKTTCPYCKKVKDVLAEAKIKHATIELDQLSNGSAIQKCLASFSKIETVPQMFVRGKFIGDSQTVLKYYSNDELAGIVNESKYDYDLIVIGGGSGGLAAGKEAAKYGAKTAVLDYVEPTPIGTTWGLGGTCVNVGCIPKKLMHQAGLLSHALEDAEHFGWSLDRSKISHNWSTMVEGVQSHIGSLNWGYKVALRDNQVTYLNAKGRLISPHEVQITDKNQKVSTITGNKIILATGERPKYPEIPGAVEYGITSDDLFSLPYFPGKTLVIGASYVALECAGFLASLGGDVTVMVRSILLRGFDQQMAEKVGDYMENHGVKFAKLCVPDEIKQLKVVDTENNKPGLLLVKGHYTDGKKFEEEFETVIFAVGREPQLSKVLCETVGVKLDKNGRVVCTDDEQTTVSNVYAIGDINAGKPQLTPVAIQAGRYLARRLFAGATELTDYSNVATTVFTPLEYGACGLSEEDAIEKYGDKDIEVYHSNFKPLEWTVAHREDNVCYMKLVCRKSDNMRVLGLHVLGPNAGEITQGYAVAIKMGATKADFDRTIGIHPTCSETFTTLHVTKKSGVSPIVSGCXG
Nature of the data set: Inhibition of Schistosoma mansoni recombinant thioredoxin glutathione reductase assessed as 5-thio-2nitrobezoic acid formation after 3 mins.

Data set [3] has as its system Schistosoma mansoni. Nature of the data set: Antiparasitic activity against Schistosoma mansoni cercariae infected in female Swiss-Webster mouse assessed as worm contraction at 50 uM after 24 to 48 hrs by stereomicroscopy. Format: functional, organism-based. Summed up: (§1)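 Adult worms were washed in RPMI 1640 with 25 mM HEPES, penicillin, streptomycin and 10% FBS, then held 15–20 per well overnight at 37°C in 5% CO₂. Medium was renewed the next day. Compounds from 10 mM DMSO stocks were added at 10 or 50 μM, with equal DMSO volumes in all wells and DMSO-only negative controls. After compound removal, morphology and mobility were followed over days.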

The test system of data set [4] is Schistosoma mansoni. Nature of the data set: Antiparasitic activity against Schistosoma mansoni infected in female Swiss-Webster mouse assessed as worm killing at 10 uM after 144 hrs by stereomicroscopy.
Data set [5] has as its system Schistosoma mansoni. Put plainly: Antiparasitic activity against Schistosoma mansoni cercariae infected in female Swiss-Webster mouse assessed as worm contraction at 10 uM after 24 to 48 hrs by stereomicroscopy. It counts as functional, organism-based. Summed up:
as §1

Data set [6] deals with Schistosoma mansoni. Nature of the data set: Antiparasitic activity against Schistosoma mansoni infected in female Swiss-Webster mouse assessed as worm killing at 50 uM after 72 hrs by stereomicroscopy. Format: functional, organism-based. Summed up: as §1
The nature of data set [7]: Induction of NO release in pH 7.4 buffer solution at 5:1 excess of L-cysteine after 1 hr incubation by Griess assay. As to conditions: pH 7.4, 1 h. Format: physicochemical. Summed up: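 Compound was incubated 1 hr at 37 °C in pH 7.4 buffer with a 5:1 molar excess of L-cysteine. Nitrite was measured by Griess reaction and reported as % NO₂⁻ (mol/mol) ± SE.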
The subject of data set [8] is Schistosoma mansoni. Put plainly: Antiparasitic activity against Schistosoma mansoni cercariae infected in female Swiss-Webster mouse assessed as female worm contraction at 10 uM after 24 to 48 hrs by stereomicroscopy. It counts as functional, organism-based. The gist of the method:
as §1

The test system of data set [9] is Schistosoma mansoni. Put plainly: Antiparasitic activity against Schistosoma mansoni infected in female Swiss-Webster mouse assessed as worm killing at 50 uM after 48 hrs by stereomicroscopy. It counts as functional. Summed up: (§2)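 Adult S. mansoni worms were washed in complete RPMI 1640 with 25 mM HEPES, penicillin, streptomycin and 10% FBS. They were held 15–20 per well overnight at 37°C in 5% CO₂, then moved to fresh medium. Compounds from 10 mM DMSO stocks were added to final 10 or 50 μM. Controls received an equal volume of DMSO, and worm death was scored.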

Data set [10] concerns Schistosoma mansoni. Nature of the data set: Antiparasitic activity against Schistosoma mansoni infected in female Swiss-Webster mouse assessed as worm killing at 10 uM after 48 hrs by stereomicroscopy. Format: functional. Summed up:
as §2

Data set [11] concerns Schistosoma mansoni. Nature of the data set: Antiparasitic activity against Schistosoma mansoni infected in female Swiss-Webster mouse assessed as worm killing at 50 uM after 24 hrs by stereomicroscopy. It counts as functional, organism-based. The gist of the method: as §1
Data set [12] relates to Schistosoma mansoni. Put plainly: Antiparasitic activity against Schistosoma mansoni cercariae infected in female Swiss-Webster mouse assessed as male worm contraction at 50 uM after 24 to 48 hrs by stereomicroscopy. It counts as functional, organism-based. The gist of the method: as §1
In data set [13] the test system is Schistosoma mansoni. Nature of the data set: Antiparasitic activity against Schistosoma mansoni infected in female Swiss-Webster mouse assessed as worm killing at 10 uM after 96 hrs by stereomicroscopy. It counts as functional, organism-based. The gist of the method: as §1

Broadly, the IC50 is the midpoint of a concentration-inhibition curve. As for `N#Cc1nonc1C(=O)N1CC(=O)N2CCc3ccccc3C2C1` (stereo not given), the Activity is reported as 25% in data set [1] and 20% in [4]. Besides, the IC50 in data set [2] (read-out: IC50) is > 50 µM. In addition, the outcome in data set [3] and in [5] was Active.
`N#Cc1c(C(=O)N2CC(=O)N3CCc4ccccc4C3C2)no[n+]1[O-]` (stereo not given): the result in data set [6], in data set [3] and in data set [8] was Active. In data set [2] (read-out: IC50), the IC50 turned out to be 0.316 µM. The Activity in data set [7] stood at 56.2%; in [4], 30%.
As for `COC(=O)c1c(C(=O)N2CC(=O)N3CCc4ccccc4C3C2)no[n+]1[O-]` (stereo not given), the Activity is 50% in data set [1], < 1% in data set [7] and 23% in [4]. Besides, the IC50 in data set [2] (read-out: IC50) is 0.148 µM. In addition, the outcome in data set [3] and in data set [5] was Active.
`NC(=O)c1nonc1COc1ccc2c(c1)C1CN(C(=O)C3CCCCC3)CC(=O)N1CC2` (stereo not given): the result in data set [9], in data set [10], in data set [3] and in data set [5] was inactive. Moreover, the IC50 in data set [2] (read-out: IC50) was > 50 µM.
As for `O=C(C1CCCCC1)N1CC(=O)N2CCc3ccc(OCCCOc4no[n+]([O-])c4S(=O)(=O)c4ccccc4)cc3C2C1` (stereo not given), the outcome in [11], in [12] and in [10] was Active. Further, the IC50 in data set [2] (read-out: IC50) turned out to be 8.5 µM. Further, the Activity in data set [7] was found to be 15.7%. Moreover, the outcome in data set [5] was inactive.
Take `O=C(C1CCCCC1)N1CC(=O)N2CCc3ccc(OCCCOc4nonc4S(=O)(=O)c4ccccc4)cc3C2C1` (stereo not given): the outcome in data set [9] and in [10] was inactive. Moreover, in data set [2] (read-out: IC50), the IC50 is > 50 µM. Further, the result in data set [3] and in [5] was Active.
For the compound `N#Cc1c(-c2ccccc2)no[n+]1[O-]` [FUROXAN], the outcome in data set [11] and in data set [13] was Active. Besides, the result in data set [3] and in [5] was inactive.
In the case of `N#Cc1nonc1COc1ccc2c(c1)C1CN(C(=O)C3CCCCC3)CC(=O)N1CC2` (stereo not given), the result in [9], in data set [10] and in data set [5] was inactive. The IC50 in data set [2] (read-out: IC50) is > 50 µM. For the same compound, the result in [3] was Active.
Turning to `NC(=O)c1c(C(=O)N2CC(=O)N3CCc4ccccc4C3C2)no[n+]1[O-]` (stereo not given), the figures for the Activity in data set [1], in data set [7] and in [4] were 80%, 1.8% and 30%, respectively. Besides, the IC50 in data set [2] (read-out: IC50) was found to be 0.01 µM. Further, the outcome in data set [3] and in data set [5] was Active.
For `NC(=O)c1nonc1C(=O)N1CC(=O)N2CCc3ccccc3C2C1` (stereo not given), the Activity in data set [1] and in data set [4] was 23% in each case. For the same compound, the IC50 in [2] (read-out: IC50) was > 50 µM. Moreover, the result in data set [3] and in data set [5] was Active.
As for `O=C(C1CCCCC1)N1CC(=O)N2CCc3ccccc3C2C1` (racemic) [PRAZIQUANTEL], the Activity in [1] stood at 40%; in data set [4] it was 15%. For the same compound, the concentration for half-maximal inhibition (IC50) entry in data set [2] is reported as “Not Active”. In addition, the outcome in data set [3] and in data set [5] was Active.
Take `NC(=O)c1c(COc2ccc3c(c2)C2CN(C(=O)C4CCCCC4)CC(=O)N2CC3)no[n+]1[O-]` (stereo not given): the outcome in data set [9], in data set [10], in data set [3] and in data set [5] was inactive. In [2] (read-out: IC50), the IC50 is 0.083 µM. The Activity in data set [7] is 1.1%.
Regarding `COC(=O)c1nonc1C(=O)N1CC(=O)N2CCc3ccccc3C2C1` (stereo not given), the values for the Activity in [1] and in data set [4] were 18% and 15%, respectively. The IC50 in data set [2] (read-out: IC50) was > 50 µM. The outcome in data set [3] and in [5] was Active.
For `N#Cc1c(COc2ccc3c(c2)C2CN(C(=O)C4CCCCC4)CC(=O)N2CC3)no[n+]1[O-]` (stereo not given), the outcome in [11] and in data set [3] was Active. In addition, the IC50 in data set [2] (read-out: IC50) came out at 0.35 µM. The compound also registered an Activity in data set [7] of 33.8%. Moreover, the result in data set [10] and in data set [5] was inactive.
